Test results taken from article PMC11255784 (RSC Advances, 2024).

Columns and labels:
Mtb H37Rv strain = assay: Anti-TB activity, Microplate Alamar Blue Assay; assay type: cell-based, Mycobacterium tuberculosis; details: MABA, triplicates
HEK293T cells = assay: Cytotoxicity studies on HEK293T cell line; assay type: cell-based, human; details: for Selective index (SI): HEK293T IC50 versus MIC against Mtb H37Rv; for IC50: Homo sapiens, HEK-293T, read-out: IC50 (HEK293T)
In short: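 Normal human embryonic kidney HEK293T cells were exposed to test compounds over a dose range of 7 to 2000 μM, and cell proliferation was read as OD at 450 nm to give IC50.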

Mtb H37Rv = details: cited from earlier work
[1] = Mycobacterium tuberculosis, H37RV

Row | Molecule | MIC (Mtb H37Rv strain; [1]) | also measured
1 | 2-(4-(Phenylglycyl) piperazin-1-yl)-1,8-naphthyridine-3-carbonitrile [ANC-1] | – | MIC (Mtb H37Rv strain): 25 µg/mL; MIC (Mtb H37Rv strain; value in brackets): 67.12 µM
2 | N#Cc1cc2cccnc2nc1N1CCN(CC(=O)Nc2ccccc2)CC1 [ANA-1, 2-(4-(3-Cyano-1,8-naphthyridin-2-yl)piperazin-1-yl)-N-phenylacetamide] | 12.5 µg/mL | Selective index (SI) (HEK293T cells): 17; IC50 (HEK293T cells): 580 ± 20.2 µM
3 | CCc1ccc(NC(=O)CN2CCN(c3nc4ncccc4cc3C#N)CC2)cc1 [ANA-2, 2-(4-(3-Cyano-1,8-naphthyridin-2-yl)piperazin-1-yl)-N-(4-ethylphenyl)acetamide] | 25 µg/mL | –
4 | Cc1ccc(NC(=O)CN2CCN(c3nc4ncccc4cc3C#N)CC2)cc1C [ANA-3, 2-(4-(3-Cyano-1,8-naphthyridin-2-yl)piperazin-1-yl)-N-(3,4-dimethylphenyl)acetamide] | 25 µg/mL | –
5 | N#Cc1cc2cccnc2nc1N1CCN(CC(=O)Nc2ccc(F)cc2)CC1 [ANA-4, 2-(4-(3-Cyano-1,8-naphthyridin-2-yl)piperazin-1-yl)-N-(4-fluorophenyl)acetamide] | 25 µg/mL | –
6 | N#Cc1cc2cccnc2nc1N1CCN(CC(=O)Nc2ccc(Br)cc2)CC1 [ANA-5, N-(4-Bromophenyl)-2-(4-(3-cyano-1,8-naphthyridin-2-yl)piperazin-1-yl)acetamide] | 25 µg/mL | –
7 | N#Cc1cc2cccnc2nc1N1CCN(CC(=O)Nc2ccccc2F)CC1 [ANA-6, 2-(4-(3-Cyano-1,8-naphthyridin-2-yl)piperazin-1-yl)-N-(2-fluorophenyl)acetamide] | 12.5 µg/mL | Selective index (SI) (HEK293T cells): 23; IC50 (HEK293T cells): 753 ± 7.63 µM
8 | N#Cc1cc2cccnc2nc1N1CCN(CC(=O)Nc2ccccc2[N+](=O)[O-])CC1 [ANA-7, 2-(4-(3-Cyano-1,8-naphthyridin-2-yl)piperazin-1-yl)-N-(2-nitrophenyl)acetamide] | 12.5 µg/mL | Selective index (SI) (HEK293T cells): 19; IC50 (HEK293T cells): 571.2 ± 4.45 µM
9 | N#Cc1cc2cccnc2nc1N1CCN(CC(=O)Nc2cccc(C(F)(F)F)c2)CC1 [ANA-8, 2-(4-(3-Cyano-1,8-naphthyridin-2-yl)piperazin-1-yl)-N-(3(trifluoromethyl)phenyl)acetamide] | 12.5 µg/mL | –
10 | N#Cc1cc2cccnc2nc1N1CCN(CC(=O)Nc2ccc(F)c(F)c2)CC1 [ANA-9, 2-(4-(3-Cyano-1,8-naphthyridin-2-yl)piperazin-1-yl)-N-(3,4-difluorophenyl)acetamide] | 25 µg/mL | –
11 | N#Cc1cc2cccnc2nc1N1CCN(CC(=O)Nc2cccc([N+](=O)[O-])c2)CC1 [ANA-10, 2-(4-(3-Cyano-1,8-naphthyridin-2-yl)piperazin-1-yl)-N-(3-nitrophenyl)acetamide] | 12.5 µg/mL | –
12 | N#Cc1cc2cccnc2nc1N1CCN(CC(=O)Nc2ccc([N+](=O)[O-])cc2)CC1 [ANA-11, 2-(4-(3-Cyano-1,8-naphthyridin-2-yl)piperazin-1-yl)-N-(4-nitrophenyl)acetamide] | 25 µg/mL | –
13 | N#Cc1cc2cccnc2nc1N1CCN(C(=O)c2ccc([N+](=O)[O-])o2)CC1 [ANA-12, 2-(4-(5-Nitrofuran-2-carbonyl)piperazin-1-yl)-1,8-naphthyridine-3-carbonitrile] | 6.25 µg/mL | Selective index (SI) (HEK293T cells): 27; IC50 (HEK293T cells): 451 ± 20.2 µM
14 | CCc1ccc(NCC(=O)N2CCN(c3nc4ncccc4cc3C#N)CC2)cc1 [ANC-2, 2-(4-((4-Ethylphenyl)glycyl)piperazin-1-yl)-1,8-naphthyridine-3-carbonitrile] | 12.5 µg/mL | Selective index (SI) (HEK293T cells): 11; IC50 (HEK293T cells): 330 ± 3.4 µM
15 | Cc1ccc(NCC(=O)N2CCN(c3nc4ncccc4cc3C#N)CC2)cc1C [ANC-3, 2-(4-((3,4-Dimethylphenyl)glycyl)piperazin-1-yl)-1,8-naphthyridine-3-carbonitrile] | 50 µg/mL | –
16 | N#Cc1cc2cccnc2nc1N1CCN(C(=O)CNc2ccc(F)cc2)CC1 [ANC-5, 2-(4-((4-Fluorophenyl)glycyl)piperazin-1-yl)-1,8-naphthyridine-3-carbonitrile] | 25 µg/mL | –

Row | Molecule | MIC (Mtb H37Rv strain; [1]) | also measured
17 | N#Cc1cc2cccnc2nc1N1CCN(C(=O)CNc2ccc(Cl)cc2)CC1 [ANC-6, 2-(4-((4-Chlorophenyl)glycyl)piperazin-1-yl)-1,8-naphthyridine-3-carbonitrile] | 25 µg/mL | –
18 | N#Cc1cc2cccnc2nc1N1CCN(C(=O)CNc2ccc(Br)cc2)CC1 [ANC-7, 2-(4-((4-Bromophenyl)glycyl)piperazin-1-yl)-1,8-naphthyridine-3-carbonitrile] | 25 µg/mL | –
19 | N#Cc1cc2cccnc2nc1N1CCN(C(=O)CNc2ccccc2F)CC1 [ANC-8, 2-(4-((2-Fluorophenyl)glycyl)piperazin-1-yl)-1,8-naphthyridine-3-carbonitrile] | 25 µg/mL | –
20 | N#Cc1cc2cccnc2nc1N1CCN(C(=O)CNc2ccccc2I)CC1 [ANC-9, 2-(4-((2-Iodophenyl)glycyl)piperazin-1-yl)-1,8-naphthyridine-3-carbonitrile] | 25 µg/mL | –
21 | N#Cc1cc2cccnc2nc1N1CCN(C(=O)CNc2ccc(Br)cc2[N+](=O)[O-])CC1 [ANC-10, 2-(4-((4-Bromo-2-nitrophenyl)glycyl)piperazin-1-yl)-1,8-naphthyridine-3-carbonitrile] | > 50 µg/mL | –
22 | N#Cc1cc2cccnc2nc1N1CCN(C(=O)CNc2cccc(Cl)c2)CC1 [ANC-11, 2-(4-((3-Chlorophenyl)glycyl)piperazin-1-yl)-1,8-naphthyridine-3-carbonitrile] | 50 µg/mL | –
23 | N#Cc1cc2cccnc2nc1N1CCN(C(=O)CNc2cccc(C(F)(F)F)c2)CC1 [ANC-12, 2-(4-((3-(Trifluoromethyl)phenyl)glycyl)piperazin-1-yl)-1,8-naphthyridine-3-carbonitrile] | 25 µg/mL | –
24 | N#Cc1cc2cccnc2nc1N1CCN(C(=O)CNc2ccc(Cl)cc2Cl)CC1 [ANC-13, 2-(4-((2,4-Dichlorophenyl)glycyl)piperazin-1-yl)-1,8-naphthyridine-3-carbonitrile] | 50 µg/mL | –
25 | N#Cc1cc2cccnc2nc1N1CCN(C(=O)CNc2ccc(F)c(F)c2)CC1 [ANC-14, 2-(4-((3,4-Difluorophenyl)glycyl)piperazin-1-yl)-1,8-naphthyridine-3-carbonitrile] | > 50 µg/mL | –
26 | N#Cc1cc2cccnc2nc1N1CCNCC1 [ANI-1, 2-(Piperazin-1-yl)-1,8-naphthyridine-3-carbonitrile] | 25 µg/mL | –
27 | N#Cc1cc2cccnc2nc1N1CCN(C(=O)CCl)CC1 [ANI-2, 2-(4-(2-Chloroacetyl)piperazin-1-yl)-1,8-naphthyridine-3-carbonitrile] | 25 µg/mL | –
28 | CC[C@@H](CO)NCCN[C@@H](CC)CO [Ethambutol, reference compound] | 6.25 µg/mL | –
29 | NNC(=O)c1ccncc1 [Isoniazid, reference compound] | 0.36 µg/mL | –
30 | CO[C@H]1/C=C/O[C@@]2(C)Oc3c(C)c(O)c4c(O)c(c(/C=N/N5CCN(C)CC5)c(O)c4c3C2=O)NC(=O)/C(C)=C\C=C\[C@H](C)[C@H](O)[C@@H](C)[C@@H](O)[C@@H](C)[C@H](OC(C)=O)[C@@H]1C [Rifampicin, reference compound] | 3.13 µg/mL | inhibition against Mtb H37Rv (Mtb H37Rv): 98%
31 | Nc1ccc(C(=O)O)c(O)c1 [p-Amino salicylic acid, reference compound] | 12.5 µg/mL | –
